Experimental data from ChEMBL document CHEMBL4190402, “Development of a Novel Human Parathyroid Hormone Receptor 1 (hPTHR1) Agonist (CH5447240), a Potent and Orally Available Small Molecule for Treatment of Hypoparathyroidism” (J Med Chem, 2018).
≈ marks a conversion by molar mass, not a printed value. Each block holds one compound with its values, some of them ahead of it. Calls of active or inactive are those of the source. No cut-off for these calls is given here.

Tests used:
Rattus norvegicus [1] = assay: Tmax in Sprague-Dawley rat at 5 ug/kg, sc; format: ADME, organism-based; settings: in vivo, 0.005 mg/kg
[2] = Half life in Sprague-Dawley rat at 5 ug/kg, sc; format: ADME, organism-based; settings: in vivo, 0.005 mg/kg
hERG (KCNH2) = hERG (KCNH2) (Homo sapiens, UniProt Q12809); assay: Inhibition of human ERG at a holding potential of -80 mV at 10 uM by automated patch clamp electrophysiology method
hERG (KCNH2), sequence (Q12809 whole entry, the tested form may be a part): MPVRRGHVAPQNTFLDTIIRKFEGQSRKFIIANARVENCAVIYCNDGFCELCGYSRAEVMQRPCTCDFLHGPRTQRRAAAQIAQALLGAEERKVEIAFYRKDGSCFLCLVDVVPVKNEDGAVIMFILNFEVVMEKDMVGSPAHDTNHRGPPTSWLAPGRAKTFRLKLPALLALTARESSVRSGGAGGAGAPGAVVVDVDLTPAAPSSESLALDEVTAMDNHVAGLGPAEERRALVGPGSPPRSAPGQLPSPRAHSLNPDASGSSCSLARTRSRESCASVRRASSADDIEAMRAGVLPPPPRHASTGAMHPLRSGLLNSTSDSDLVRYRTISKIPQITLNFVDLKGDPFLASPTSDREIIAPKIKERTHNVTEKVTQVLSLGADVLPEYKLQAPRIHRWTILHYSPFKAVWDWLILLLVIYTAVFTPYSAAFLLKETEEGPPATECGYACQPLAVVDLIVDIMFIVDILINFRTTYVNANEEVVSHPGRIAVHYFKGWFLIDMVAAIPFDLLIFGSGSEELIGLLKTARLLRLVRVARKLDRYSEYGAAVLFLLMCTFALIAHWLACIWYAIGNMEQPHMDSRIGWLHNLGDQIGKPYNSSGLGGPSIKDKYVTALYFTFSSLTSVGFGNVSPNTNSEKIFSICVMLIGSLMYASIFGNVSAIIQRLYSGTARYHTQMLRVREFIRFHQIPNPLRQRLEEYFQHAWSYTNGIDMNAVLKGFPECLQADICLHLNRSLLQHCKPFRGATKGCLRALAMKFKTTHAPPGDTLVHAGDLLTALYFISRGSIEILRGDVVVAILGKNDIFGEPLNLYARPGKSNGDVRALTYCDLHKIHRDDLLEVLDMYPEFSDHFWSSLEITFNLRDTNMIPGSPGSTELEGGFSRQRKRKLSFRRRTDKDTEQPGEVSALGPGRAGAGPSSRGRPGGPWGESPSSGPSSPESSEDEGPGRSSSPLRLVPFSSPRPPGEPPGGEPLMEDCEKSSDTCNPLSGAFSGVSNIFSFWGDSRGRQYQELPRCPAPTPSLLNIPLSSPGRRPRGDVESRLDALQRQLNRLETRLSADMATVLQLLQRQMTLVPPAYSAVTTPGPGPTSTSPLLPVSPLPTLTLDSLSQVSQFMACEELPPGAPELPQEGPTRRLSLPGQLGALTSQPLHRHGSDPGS

[3] = target: T1, Parathyroid hormone/parathyroid hormone-related peptide receptor (Homo sapiens, UniProt Q03431); assay: Displacement of 125I-PTH (1 to 15 residues) from human PTHR1 expressed in African green monkey COS7 cell membranes at 300 uM after 90 mins by gamma counting analysis
T1 sequence (Q03431 whole entry): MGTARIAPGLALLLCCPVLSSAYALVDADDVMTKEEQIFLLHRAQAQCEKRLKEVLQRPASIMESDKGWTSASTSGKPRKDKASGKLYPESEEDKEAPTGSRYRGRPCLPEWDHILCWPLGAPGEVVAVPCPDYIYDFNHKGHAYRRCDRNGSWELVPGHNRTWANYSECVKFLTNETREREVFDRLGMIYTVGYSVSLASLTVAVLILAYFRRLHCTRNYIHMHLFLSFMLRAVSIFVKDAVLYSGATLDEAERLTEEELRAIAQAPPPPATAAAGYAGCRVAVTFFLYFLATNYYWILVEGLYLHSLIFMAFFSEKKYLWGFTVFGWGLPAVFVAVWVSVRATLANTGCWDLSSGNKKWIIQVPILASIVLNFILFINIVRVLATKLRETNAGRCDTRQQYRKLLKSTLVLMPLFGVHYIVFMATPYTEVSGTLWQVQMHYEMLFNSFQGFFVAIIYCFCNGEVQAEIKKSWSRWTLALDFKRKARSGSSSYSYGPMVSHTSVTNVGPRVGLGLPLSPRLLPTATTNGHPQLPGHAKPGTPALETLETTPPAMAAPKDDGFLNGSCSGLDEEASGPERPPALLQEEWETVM

[4] = Intrinsic clearance in human liver microsomes assessed per mg protein at 1 uM after 30 mins in presence of NADPH by LC-MS/MS analysis; format: ADME, microsome; settings: read-out: CLH
[5] = target: T2, Parathyroid hormone/parathyroid hormone-related peptide receptor (Homo sapiens) (UniProt Q03431); assay: Ratio of IC50 for displacement of 125I-PTH (1 to 15 residues) from human PTHR1 expressed in African green monkey COS7 cell membranes to EC50 for agonist activity at human PTHR1 expressed in HKRKB7 cells assessed as accumulation of intracellular cAMP; format: functional
T2 sequence (whole entry): T1 sequence (Q03431 whole entry)

[6] = AUC (infinity) in Crl:CD/SD IGS, CRJ rat at 3 mg/kg, iv by LC-MS/MS analysis; format: ADME, organism-based; set-up: dose 3 mg/kg, route intravenous, time infinity; settings: in vivo
In short: (§1)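 Female 5-week-old rats, two per dose group, given 3 mg/kg orally or intravenously. Oral blood samples at 15 and 30 min, 1, 2, 4 and 6 h; intravenous sample at 3 min. Plasma drug measured by LC-MS/MS (detection limit 0.3 ng/ml). Parameters derived by noncompartmental analysis; mean of n=2.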

[7] = Half life in Crl:CD/SD IGS, CRJ rat at 3 mg/kg, po by LC-MS/MS analysis; format: ADME, organism-based; settings: in vivo; in short: as §1
LLC-PK1 = assay: Induction of cAMP production in porcine LLC-PK1 cells after 20 mins by enzyme immunoassay; format: functional, cell-based; settings: Sus scrofa
In short: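 Counter-screen on parent LLC-PK1 cells lacking hPTHR1. Conditions match the HKRK-B7 assay: 20 min at 37°C in IBMX-containing assay medium, then cAMP read by EIA.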

Rattus norvegicus [8] = assay: In vivo agonist activity at PTHR1 in po dosed Crl:CD(SD) rat TPTX model assessed as increase in serum calcium levels administered as single dose measured after 24 hrs by o-cresolphthalein complexone method; format: functional, organism-based
In short: (§2)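 Female 6-week-old Crl:CD(SD) rats after surgical TPTX; those with serum Ca <8.0 mg/dl at day 5 were used, and dosing began day 6. Single oral dose of 6, 19 or 60 mg/kg, or vehicle (10% DMSO/10% Kolliphor EL in 10% HPCD/0.752% glycine buffer), n=5 per group. Jugular blood taken under isoflurane before dosing and at 0.5, 1, 2, 4, 6, 10 and 24 h. Serum Ca measured by o-CPC, Pi by xanthine oxidase.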

[9] = Cmax in Crl:CD/SD IGS, CRJ rat at 3 mg/kg, po by LC-MS/MS analysis; format: ADME, organism-based; set-up: dose 3 mg/kg, route oral; settings: in vivo; in short: as §1
[10] = target: T1, Parathyroid hormone/parathyroid hormone-related peptide receptor; assay: (§3) Agonist activity at human PTHR1 expressed in HKRKB7 cells assessed as accumulation of intracellular cAMP after 20 mins by enzyme immunoassay; format: functional, cell-based
In short: (§4)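 HKRK-B7 cells (LLC-PK1 stably expressing hPTHR1), 1.0 x 10^3 per well, seeded overnight, then exposed to serially diluted compound in McCoy's 5A with 2 mg/ml BSA, 1 mmol/l IBMX and 2 mmol/l HEPES for 20 min at 37°C. Cells washed, frozen, lysed in 50 mmol/l HCl, cAMP read by EIA.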

[11] = target: T2, Parathyroid hormone/parathyroid hormone-related peptide receptor (Homo sapiens); assay: as §3; format: functional, cell-based; in short: as §4
[12] = Volume of distribution at steady state in Crl:CD/SD IGS, CRJ rat at 3 mg/kg, iv by LC-MS/MS analysis; format: ADME, organism-based; settings: in vivo, read-out: Vdss; in short: as §1
[13] = Intrinsic clearance in human liver microsomes assessed per mg protein at 1 uM after 30 mins in absence of NADPH by LC-MS/MS analysis; format: ADME, microsome; settings: microsomes, 0.5 h, 1 µM
Rattus norvegicus [14] = assay: In vivo agonist activity at PTHR1 in po dosed Crl:CD(SD) rat TPTX model assessed as decrease in serum phosphorus levels administered as single dose measured after 24 hrs by xanthine oxidase method; format: functional, organism-based; in short: as §2
[15] = Clearance in Crl:CD/SD IGS, CRJ rat at 3 mg/kg, po by LC-MS/MS analysis; format: ADME, organism-based; settings: in vivo; in short: as §1
[16] = target: T2, Parathyroid hormone/parathyroid hormone-related peptide receptor (Homo sapiens); assay: Displacement of 125I-PTH (1 to 15 residues) from human PTHR1 expressed in African green monkey COS7 cell membranes after 90 mins by gamma counting analysis
In short: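 Competition binding on membranes from COS-7 cells expressing human PTHR1. Incubated 90 min at room temperature, vacuum-filtered and washed, filter radioactivity gamma-counted. Nonspecific binding defined with excess (1x10^4 M as printed) unlabeled PTH(1-34).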

[17] = Solubility of the compound in FaSSIF at 1 mM by HPLC-UV analysis; format: physicochemical; settings: FaSSIF
In short: (§5)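 A 1 mM DMSO stock (50 µL) was freeze-dried, then the residue taken up in 50 mM PBS pH 6.5 or FaSSIF pH 6.5. Sonicated 10 min, shaken 2 h, centrifuged, filtered. Filtrate concentration determined by HPLC-UV against each compound's calibration curve.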

[18] = Solubility of the compound in PBS at pH 6.5 at 1 mM by HPLC-UV analysis; format: physicochemical; settings: PBS, pH 6.5; in short: as §5
[19] = Oral bioavailability in Crl:CD/SD IGS, CRJ rat at 3 mg/kg by LC-MS/MS analysis; format: ADME, organism-based; settings: in vivo; in short: as §1
[20] = AUC (infinity) in Crl:CD/SD IGS, CRJ rat at 3 mg/kg, po by LC-MS/MS analysis; format: ADME, organism-based; set-up: dose 3 mg/kg, time infinity, route oral; settings: in vivo; in short: as §1
[21] = Clearance in Crl:CD/SD IGS, CRJ rat at 3 mg/kg, iv by LC-MS/MS analysis; format: ADME, organism-based; settings: in vivo; in short: as §1
[22] = Half life in Crl:CD/SD IGS, CRJ rat at 3 mg/kg, iv by LC-MS/MS analysis; format: ADME, organism-based; settings: in vivo; in short: as §1
[23] = Tmax in Crl:CD/SD IGS, CRJ rat at 3 mg/kg, po by LC-MS/MS analysis; format: ADME, organism-based; settings: in vivo; in short: as §1

Tmax (Rattus norvegicus [1]): 0.25 h | half-life [2]: 0.5 h
Structure (SMILES): CC[C@H](C)[C@H](NC(=O)[C@H](CCC(=O)O)NC(=O)[C@H](CO)NC(=O)[C@@H](NC(=O)[C@@H](N)CO)C(C)C)C(=O)N[C@@H](CCC(N)=O)C(=O)N[C@@H](CC(C)C)C(=O)N[C@@H](CCSC)C(=O)N[C@@H](Cc1cnc[nH]1)C(=O)N[C@@H](CC(N)=O)C(=O)N[C@@H](CC(C)C)C(=O)NCC(=O)N[C@@H](CCCCN)C(=O)N[C@@H](Cc1cnc[nH]1)C(=O)N[C@@H](CC(C)C)C(=O)N[C@@H](CC(N)=O)C(=O)N[C@@H](CO)C(=O)N[C@@H](CCSC)C(=O)N[C@@H](CCC(=O)O)C(=O)N[C@@H](CCCN=C(N)N)C(=O)N[C@H](C(=O)N[C@@H](CCC(=O)O)C(=O)N[C@@H](Cc1c[nH]c2ccccc12)C(=O)N[C@@H](CC(C)C)C(=O)N[C@@H](CCCN=C(N)N)C(=O)N[C@@H](CCCCN)C(=O)N[C@@H](CCCCN)C(=O)N[C@@H](CC(C)C)C(=O)N[C@@H](CCC(N)=O)C(=O)N[C@@H](CC(=O)O)C(=O)N[C@H](C(=O)N[C@@H](Cc1cnc[nH]1)C(=O)N[C@@H](CC(N)=O)C(=O)N[C@@H](Cc1ccccc1)C(=O)O)C(C)C)C(C)C [TERIPARATIDE]

IC50 [3]: 93.7 µM | microsomal CLint at 1 µM [4]: 45 µL/min/mg | Ratio IC50/EC50 [5]: 8 | AUC(0-inf) [6]: 4820 ng·h/mL | half-life [7]: 1 h | Cmax [9]: 1360 ng/mL | EC50 [10]: 12 µM | EC20 [11]: 3 µM | Vd [12]: 0.395 L/kg | CLint [13]: 0.14 µL/min/mg | CL/F [15]: 19 mL/min/kg | inhibition [16]: 75% | solubility at 1000 µM [17]: 250 µg/mL (≈ 483 µM) | solubility at 1000 µM [18]: 99 µg/mL (≈ 191 µM) | bioavailability [19]: 55% | AUC(0-inf) [20]: 2650 ng·h/mL | clearance [21]: 10.4 mL/min/kg | half-life [22]: 1.1 h | Tmax [23]: 1 h
Structure (SMILES): Cc1cc(N(C)C(N)=O)cc(C)c1CCS(=O)(=O)N1CCC2(CC1)N=C([C@H]1CC[C@H](C)CC1)NC2=O
inhibition at 10 µM (hERG (KCNH2)): 10% | Activity (LLC-PK1): inactive | Activity (Rattus norvegicus [8]): Dose-dependent effect | Activity (Rattus norvegicus [14]): Dose-dependent effect
